# Laboratory results reported in the array DNA melting data of Ke et al. (doi:10.1101/2024.01.08.574731).
# Assays:
# [1] = folding enthalpy; higher = less favourable; fluorescence melt of hairpins on a sequencing array, two-state fit; conditions: sodium 0.088 M
# How it was run: (§1)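 Library hairpins on a sequenced MiSeq flow cell carried annealed Cy3 and quencher oligos, and their Cy3 fluorescence was imaged in 50 mM Na-HEPES pH 8.0 with 25 mM NaCl, in 2.5 °C steps up to 60 °C. Signals were normalised to Cy3 before quenching and to control constructs. Melting temperature and folding enthalpy were obtained from bootstrapped two-state fits, combined by inverse-variance weighting across four replicates, and the fitted temperatures were then raised by 9.35 °C to match UV melts.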
# [2] = melting temperature; fluorescence melt of hairpins on a sequencing array, two-state fit, raised by 9.35 °C to match UV melts; conditions: sodium 0.088 M
# How it was run: as §1
Sequence,folding enthalpy [1],Tm [2]
GATCCGAACCCGGATC ((((((....)))))),-38.9 kcal/mol,54.8 °C
GCGTCCGAAAGGAGCGC ((((((....))).))),-22.9 kcal/mol,66.8 °C
GCCAGGCGAAAGCAGGGC (((..((....))..))),-32.1 kcal/mol,64 °C
GATCCGTATGCGGATC ((((((....)))))),-40.3 kcal/mol,63.2 °C
GAATCCGGAAACGGGTTC (((.(((....))).))),-33.5 kcal/mol,52.2 °C
GCATTCCGAAAGGAGTGC (((.(((....))).))),-40 kcal/mol,58.4 °C
GTCCAAGGAAACTTGGAC (((((((....))))))),-41.8 kcal/mol,61.6 °C
GGCCATCGAAAGATTGCC (((.(((....))).))),-26.3 kcal/mol,49.3 °C
GTCAGGAAACTGAC (((((....))))),-25.6 kcal/mol,53.6 °C
GATCACAGTCGTGATC ((((((....)))))),-44.9 kcal/mol,56.2 °C
GTTTAAGGAAACCTAAAC (((((.(....).))))),-9.26 kcal/mol,24.8 °C
GCTATTGAAAAATAGC ((((((....)))))),-31.2 kcal/mol,49.5 °C
GAAGAAGCGAAAGCTTTC (((..(((....)))))),-9.3 kcal/mol,30.1 °C
GCGATTGGAAACAATCGC (((((((....))))))),-39.5 kcal/mol,69 °C
GATCACGGAAACGTAATC (((.(((....))).))),-20.3 kcal/mol,31.5 °C
GATCTCCAAAGAGATC ((((((....)))))),-35.6 kcal/mol,52.5 °C
GATACCGAAAGGTATC ((((((....)))))),-38.6 kcal/mol,62.5 °C
GAAGGCGAAAGCCAGTTC ((((((....)))..))),-10.2 kcal/mol,29.7 °C
GTAGCACCGAAAGGTTAC (((..(((....)))))),-8.52 kcal/mol,29.2 °C
GCGGGGCGAAAGCATCGC (((..((....))..))),-33.1 kcal/mol,65.2 °C
GACTGGGGAAACCCAGCC (.(((((....))))).),-15.4 kcal/mol,44.7 °C
GCTGTCGAAAGACGCAGC ((((((....)))..))),-14.1 kcal/mol,46.6 °C
GGCCGTGGAAACGCGGTC (.(((.(....).))).),-30.3 kcal/mol,52.5 °C
GCTATACCGAAAGGTAGC (((..(((....)))))),-17 kcal/mol,40 °C

Sequence,folding enthalpy [1],Tm [2]
GGATTGACGAAAGTCTCC (((..(((....)))))),-13.7 kcal/mol,28.4 °C
GAGTAAACGAAAGTTCTC (((..(((....)))))),-13.9 kcal/mol,30.1 °C
GAAGGCGGAAACGCCCTC ((.((((....)))).)),-8.85 kcal/mol,35.1 °C
AACGGGAAACCGTT (((((....))))),-18.5 kcal/mol,50.6 °C
GCGAACGAAAGTTTCGC ((((((....))).))),-36.7 kcal/mol,60 °C
GCCGCTCGAAAGAGAGGC (((.(((....))).))),-40 kcal/mol,67.1 °C
GACTGTGGAAACACAGTC (((((((....))))))),-37.5 kcal/mol,66.5 °C
GTTGTGGGAAACCATAAC (((.(((....))).))),-32.4 kcal/mol,43.5 °C
GATCAGGGGTCTGATC ((((((....)))))),-32.6 kcal/mol,50.8 °C
GCCTTGCGAAAGCATCGC ((..(((....)))..)),-12.4 kcal/mol,51 °C
GATATCCGAAAGGAATC (((.(((....)))))),-12.9 kcal/mol,30.2 °C
GCGCAGCGAAAGCAACGC (((..((....))..))),-10.2 kcal/mol,49.6 °C
GATCAGGACCCTGATC ((((((....)))))),-39.6 kcal/mol,54.4 °C
GTGCGGCGAAAGCCTCAC (((.(((....))).))),-29.4 kcal/mol,53.8 °C
GGCTTTGGAAACAGAGTC (.((.((....)).)).),-10.1 kcal/mol,29.3 °C
GCTTCGCGAAAGCTAAGC ((((.((....)).)))),-20.5 kcal/mol,57.2 °C
GCGTACATACGC ((((....)))),-24 kcal/mol,52.1 °C
GCGTTCCCACGC ((((....)))),-23.4 kcal/mol,51.9 °C
GTAGACGAAAGTCGGTAC ((((((....)))..))),-11.8 kcal/mol,34.6 °C
GATCCACCATTGGATC ((((((....)))))),-31.5 kcal/mol,49.4 °C
GCAATGCGAAAGCAGGGC ((..(((....)))..)),-25.4 kcal/mol,60.9 °C
GATGATGGAAACATCACC (.(((((....))))).),-16.3 kcal/mol,37.3 °C
GTGGAGGGAAACCCCCAC ((((.((....)).)))),-30.6 kcal/mol,48.8 °C
GATATGCGAAAGCAATC (((.(((....)))))),-10.7 kcal/mol,30 °C

Sequence,folding enthalpy [1],Tm [2]
GGGTACGAAAGTAAGCCC ((((((....)))..))),-20.7 kcal/mol,40.7 °C
GATCTGGTAACAGATC ((((((....)))))),-27 kcal/mol,60.5 °C
GGAAATGGAAACATTTCC (((((((....))))))),-41.5 kcal/mol,56.5 °C
GAGTACGAAAGTATCTC ((((((....))).))),-26.8 kcal/mol,41.9 °C
CGCTGGAAACAGCG (((((....))))),-31.2 kcal/mol,66.2 °C
GATCTACTATAGATC ((((((...)))))),-25.1 kcal/mol,40.5 °C
GATCGATCCCTCGATC ((((((....)))))),-44.1 kcal/mol,52.8 °C
GTTGGTGAAAACCAAC ((((((....)))))),-37 kcal/mol,58.5 °C
GCCTCAGAAATGAGGC ((((((....)))))),-30.8 kcal/mol,62.5 °C
GTGGTCGAAAGACGCCAC ((((((....)))..))),-15.9 kcal/mol,39.6 °C
GAGTACGAAAGTAACTC ((((((....))).))),-23.4 kcal/mol,45.4 °C
GATCATCCTAATGATC ((((((....)))))),-35 kcal/mol,49 °C
CGCCCGGAAACGGACGCG ((((((....)))..))),-12.2 kcal/mol,50.2 °C
GATCTACGCCTAGATC ((((((....)))))),-33.8 kcal/mol,42.6 °C
GACGGGGAAACCCGTC ((((((....)))))),-37.9 kcal/mol,68 °C
GTCAACGAAAGTTACGAC ((((((....)))..))),-16.4 kcal/mol,34.5 °C
GATCACGGGGTGATC ((((((...)))))),-33.6 kcal/mol,60.3 °C
GCTGCAGGAAACTACAGC ((((.((....)).)))),-33.9 kcal/mol,45.6 °C
GCTAAGCGAAAGCTTTGC ((.((((....)))).)),-30.6 kcal/mol,59.5 °C
GATCTTCGGAAGATC ((((((...)))))),-33.3 kcal/mol,41.9 °C
GTAGGGGAAACCCTAC ((((((....)))))),-36.7 kcal/mol,55.4 °C
GTCCACGGAAACGTGGGC (.(((((....))))).),-28.2 kcal/mol,62.1 °C
